Source: PubChem BioAssay (Johns Hopkins Ion Channel Center)
Hits are enriched below; roughly 2.3% of the tested compounds scored in any of these assays.
TRPC4 block – TRPC4 (mouse) channel inhibition. Q9QUQ5. hit rate 0.39% among 300,000. HEK293 TRPC4beta/mu-opioid, DAMGO-evoked Fluo4 calcium flux; stronger effect = lower value. B-score at 10 µM;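 active means B-score over 3 SD under the library average, no early fluorescence shift, positive overall ratio signal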
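Assay system – HEK293 line stably carrying TRPC4beta and mu-opioid receptor · Doses – single dose · Detection – Fluo4 calcium-dye fluorescence, kinetic read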
TRPC6 inhibitor – blocks the mouse TRPC6 cation channel; AID 2553; B-score at 10 µM; HEK293-TRPC6, membrane potential dye, ACh-evoked depolarization; stronger effect = lower value; hit rate 1.1% among 310,000;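 active means B-score under library mean minus 3 SD, initial fluorescence not abnormally high, positive integrated signal ratio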;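 further: B-score derived from integrated fluorescence ratio over the kinetic read; more negative B-score means stronger inhibition of depolarization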
TRPC6 activator – activators of mouse TRPC6 channel; HEK293-TRPC6 membrane potential dye fluorescence; stronger effect = higher value; B-score at 10 µM; hit rate 0.13% among 310,000; AID 2550;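 active means B-score of the integrated fluorescence ratio above library mean plus 3 SD, and starting fluorescence ratio within library mean plus 5 SD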;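 further: higher score means more depolarization so channel activation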
TRPC4 act – activators of mouse TRPC4 channel. Q9QUQ5. HEK293 TRPC4beta/mu-opioid, Fluo4 calcium fluorescence; stronger effect = higher value. B-score at 10 µM. hit rate 0.49% among 310,000. AID 2237;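 active means B-score above 5 SD of library B-scores, and initial fluorescence ratio not above library mean plus 5 SD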;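 further: positive B-score marks a calcium rise read as TRPC4 activation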
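Test system: HEK293 cells stably co-expressing mouse TRPC4beta and mu-opioid receptor | Schedule: Fluo4 dye loading 45 min at room temperature, 110 s recording | Measured by: Kinetic Fluo4 calcium fluorescence, 5 s baseline at 1 Hz | Evaluation: B score of integrated ratio | Controls: Buffer (low) and maximal DAMGO (high)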
TRPC4 potent – allosteric potentiators of mouse TRPC4 channel | HEK293 TRPC4beta/mu-opioid, DAMGO EC20, Fluo-4 Ca2+ flux; stronger effect = higher value | B-score at 10 µM | hit rate 0.42% among 310,000 | AID 2227;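 active means B-score of calcium response area above 5 SD of library B-scores, with initial fluorescence ratio within 5 SD of library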;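 further: B-score of integrated fluorescence ratio over time as area under calcium response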
An asterisk follows results filed as active; i = inactive.

SMILES | TRPC4 block | TRPC6 inhibitor | TRPC6 activator | TRPC4 act | TRPC4 potent
CC(=O)N1c2ccc(S(=O)(=O)NCCC(=O)Nc3cccc(Cl)c3)cc2CC1C (centres undefined) | i | i | i | i | i
CCCC(=O)N1CCc2cc(-c3nc(N)sc3C)ccc21 | i | i | i | 101* | i
CCOc1cccc2sc(N(CCCN(C)C)C(=O)c3ccc(S(=O)(=O)N4CCc5ccccc5C4)cc3)nc12 | i | i | i | i | i
Cc1ccc(C)c(-n2cc(CNCCCn3cccn3)c(-c3ccccc3)n2)c1 | i | i | i | 205* | i
CCOC(=O)C1CCCN(CCC(C)c2ccccc2)C1 (centres undefined) | i | i | i | i | i
CCOc1cccc(CN2CCCC(C(=O)c3cccc(C(F)(F)F)c3)C2)c1O (centres undefined) | -6* | i | i | i | i
CCC(C)c1ccccc1OCC(=O)NN1C(=O)c2ccccc2C1=O (centres undefined) | i | i | i | i | i
COc1ccc(C(=O)NNC2=Nc3cccc4cccc2c34)cc1 | i | i | i | i | i
CCN(CC)CCn1c(NC(=O)c2ccc(C)cc2)nc2ccccc21 | i | i | i | i | i
NS(=O)(=O)c1cccc(NC(=O)Cn2cc(C(F)(F)F)cc(Cl)c2=O)c1 | i | i | i | i | i
COc1ccc(/C=C2\CCCC3C2=NN(C(=O)CSc2n[nH]c(N)n2)C3c2ccc(OC)cc2)cc1 (centres undefined) | i | i | i | i | 12*
OC(CNCCc1ccc(C(F)(F)F)cc1)COC(c1ccccc1)c1ccccc1 (centres undefined) | i | i | i | i | i
COc1ccc(C(=O)NC(=S)Nc2ccc(CN3CCCCC3)cc2)cc1Cl | i | i | i | i | i
CCOC(=O)C1=C(COC(=O)c2ccccc2[N+](=O)[O-])NC(=O)NC1C (centres undefined) | i | i | i | i | i
CCOC(=O)c1oc2ccc(Br)cc2c1COC(=O)C1=COCCO1 | i | i | i | i | i
Cc1ccc(Cl)cc1N1CCN(Cc2nc3c(c(=O)[nH]c(=O)n3C)n2Cc2ccccc2F)CC1 | i | i | i | i | 26*
COc1ccc(-c2[nH]ncc2-c2ccc(Cl)cc2)c(O)c1 | i | i | i | i | i
O=c1c(Cl)c(N2CCN(c3ccc(F)cc3)CC2)cnn1C12CC3CC(CC(C3)C1)C2 | i | i | i | i | 10*
O=C(CN1CCN(Cc2ccccc2Cl)CC1)N=Nc1c(O)[nH]c2ccccc12 | -6* | i | i | i | i
Cc1onc(-c2c(F)cccc2Cl)c1C(=O)N1CCN(c2ncc(Br)cn2)CC1 | i | i | i | 86* | i
CCOC(=O)c1c(NC(=O)COC)sc(C)c1C | i | i | i | i | i
Cc1ccc(-c2csc(NC(=O)C3CC=CCC3C(=O)O)c2C(=O)OC(C)C)cc1 (centres undefined) | -5* | i | i | i | i
Cc1cc(N(CCO)CCO)ccc1C(c1ccc(N(CCO)CCO)cc1C)c1ccccc1Cl | i | i | i | i | 11*
Cc1nn(-c2ccccc2)c(C)c1/C=N/Nc1nc2ccccc2[nH]1 | i | i | i | i | i
COc1ccccc1Cn1c(C)nc2ccccc21 | i | i | i | i | i
O=C(NCCCN1CCOCC1)c1ccc2c(c1)N(Cc1ccccc1F)C(=O)c1ccccc1S2=O (centres undefined) | i | i | i | i | i
Cc1ccc(OCC(=O)Nc2ccc(S(=O)(=O)N3CCCC3)cc2)cc1 | i | i | i | i | i
CSCCC(NS(=O)(=O)c1ccc2c(c1)c(=O)n(C)c(=O)n2C)C(=O)NC1CCN(Cc2ccccc2)CC1 (centres undefined) | i | i | i | 90* | i
COc1ccc(CNc2nc(-c3cccnc3)nn2C(=O)C(C)C)cc1 | -5* | i | i | i | i
CCc1ccc(OCCOCC(O)CNC2CCCC2)cc1 (centres undefined) | -5* | i | i | i | i
